Laboratory results reported in article PMC4467241 (Clinical Pharmacology in Drug Development, 2014).
Like-named read-outs stand apart in the source and are kept apart here. Marks after values point to notes of the source that are not given here.

Key:
[1] = format: in vivo, human; settings: for CL/F / AUC(0-t) / AUC(0-inf) / Cmax / half-life / tmax: plasma; for AUC(0-t) / AUC(0-inf) / Cmax / half-life / tmax: human, po; for AUC(0-t): AUC0–t; for AUC(0-inf): AUC0–∞
Procedure, shortened: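 Heparinised plasma was taken predose and at 0.5–48 h, spun within 30 min and stored at −70 °C. Parent and metabolite were measured by SPE LC–MS/MS; noncompartmental AUC, with ANOVA on log values giving geometric-mean ratio and 90% CI.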

[2] = cited from earlier work
[3] = 10 mg, MTX 10 mg oral alone (Day 1), N = 1
[4] = 12.5 mg, MTX 12.5 mg oral alone (Day 1), N = 1
[5] = 17.5 mg, MTX 17.5 mg oral alone (Day 1), N = 1
[6] = MTX 12.5 mg oral + Apremilast 30 mg Q12H (Day 8), N = 1
[7] = MTX 17.5 mg oral + Apremilast 30 mg Q12H (Day 8), N = 1
[8] = methotrexate in plasma, ANOVA, N = 15
[9] = methotrexate in plasma, all dose groups, N = 15, acceptance range 80–125%

## CN(Cc1cnc2nc(N)nc(N)c2n1)c1ccc(C(=O)N[C@@H](CCC(=O)O)C(=O)O)cc1 [MTX, methotrexate, reference compound]
[1]; MTX 10 mg oral alone (Day 1), N = 1
  CL/F: 120 mL/min
[1]; MTX 12.5 mg oral alone (Day 1), N = 1
  CL/F: 88 mL/min
[1]; MTX 17.5 mg oral alone (Day 1), N = 1
  CL/F: 129 mL/min
[1]; MTX 20 mg oral alone (Day 1), N = 6, arithmetic mean (SD)
  CL/F: 122 (33.7) mL/min
[1]; [3]
  AUC(0-t): 1390 ng·h/mL
  AUC(0-inf): 1380 ng·h/mL
  Cmax: 323 ng/mL
  tmax: 1.45 h
[1]; 10 mg, t1/2, MTX 10 mg oral alone (Day 1), N = 1
  half-life: 3.5 h
[1]; [4]
  AUC(0-t): 2360 ng·h/mL
  Cmax: 528 ng/mL
  tmax: 1 h
[1]; 12.5 mg, t1/2, MTX 12.5 mg oral alone (Day 1), N = 1
  half-life: 3.6 h
[1]; [5]
  AUC(0-t): 2250 ng·h/mL
  Cmax: 646 ng/mL
  tmax: 1 h
[1]; 17.5 mg, t1/2, MTX 17.5 mg oral alone (Day 1), N = 1
  half-life: 5.6 h
[1]; [6]
  AUC(0-t): 3020 ng·h/mL
  AUC(0-inf): 3010 ng·h/mL
  Cmax: 669 ng/mL
  tmax: 2.07 h
[1]; [7]
  AUC(0-t): 2270 ng·h/mL
  Cmax: 565 ng/mL
  tmax: 1 h
[1]; t1/2, MTX 12.5 mg oral + Apremilast 30 mg Q12H (Day 8), N = 1
  half-life: 3.2 h
[1]; methotrexate in plasma, ANOVA, N = 14
  Intra-subject CV% of AUC0–∞: 11.19%
[1]; [8]
  Intra-subject CV% of AUC0–t: 10.57%
  Intra-subject CV% of Cmax: 11.07%
[1]; methotrexate in plasma, all dose groups, N = 14, acceptance range 80–125%
  AUC0–∞ ratio of geometric means (“methotrexate + apremilast”/“methotrexate”): 100.39
[1]; methotrexate in plasma, all dose groups, N = 15, Hodges–Lehmann
  tmax median difference (“MTX + Apremilast” − “MTX”): 0.235 ^d hr
[1]; [9]
  AUC0–t ratio of geometric means (“methotrexate + apremilast”/“methotrexate”): 99.90
  Cmax ratio of geometric means (“methotrexate + apremilast”/“methotrexate”): 99.49
[1]; methotrexate with versus without apremilast
  90% CI for Cmax, AUC0–t and AUC0–∞ versus FDA acceptance range of 80–125%: within the acceptance range for equivalency
[2]
  Fraction metabolized to 7-hydroxy methotrexate: ~10%
